The results in this text go back to ChEMBL document CHEMBL1687902, “Discovery of potent inhibitors of soluble epoxide hydrolase by combinatorial library design and structure-based virtual screening” (J Med Chem, 2011).

The term IC50 denotes the point on the concentration scale where inhibition reaches its midpoint.

A short description of data set [1]: Inhibition of chimeric mouse-human sEH assessed as 6,8-difluoro-4-methylumbelliferyl trans-2,3-epoxy-3-phenylpropylcarbonate hydrolysis preincubated for 10 mins before addition of substrate by fluorometric assay.
The test system of data set [2] is soluble epoxide hydrolase (Chlorocebus aethiops). The experiment in a line: Inhibition of native sEH in african green monkey COS7 cells assessed as 11,12-epoxyeicosatrienoic acid hydrolysis preincubated for 1 hr before substrate addition measured after 2 hrs by LC/MS/MS. To be noted: cos-7.
Data set [3] can be described thus: Metabolic stability in human liver microsomes assessed as compound remaining after 30 mins. It is filed as ADME, Microsome. To be noted: read-out: Stability. In outline: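 Pooled human liver microsomes, compound at 1 μM in 100 mM phosphate buffer pH 7.4. NADP+ regenerating system (1 mM NADP+, 5 mM isocitric acid, 1 U/mL isocitric dehydrogenase) with 1 mM MgCl2. Read-out is percent parent remaining after 30 min incubation.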

Regarding `CC(=O)c1ccc(N2CCC(CC(=O)Nc3nc4ccc(C)cc4o3)CC2)cc1`, in data set [1], the concentration for half-maximal inhibition (IC50) came to 184 nM.

Regarding `CC(=O)c1ccc(N2CCC(CC(=O)Nc3nc4cc(Cl)ccc4o3)CC2)cc1`, the IC50 in data set [1] turned out to be 3.58 nM; in data set [2], 4.68 nM. Further, in data set [3], the remaining at 0.5 h worked out at 45%.

For the compound `Cc1ccc2nc(NC(=O)CC3CCN(C(=O)OC(C)(C)C)CC3)oc2c1`, the IC50 in data set [1] turned out to be 202 nM.

As to `Cc1cc(C)c2oc(NC(=O)CC3CCN(C(=O)OC(C)(C)C)CC3)nc2c1`, the IC50 worked out at 73 nM in data set [1] and 4.38 nM in data set [2]. In data set [3], the remaining at 0.5 h worked out at 22%.

As to `CC(=O)c1ccc(N2CCC(CC(=O)Nc3nc4c(C)cccc4o3)CC2)cc1`, the IC50 in data set [1] was 109 nM.

Regarding `CC(C)(C)OC(=O)N1CCC(CC(=O)Nc2nc3ccccc3o2)CC1`, the 50% inhibitory concentration (IC50) in data set [1] amounted to 94.3 nM; in data set [2] it was 10.3 nM. Besides, the remaining at 0.5 h in data set [3] stood at 83%.

As to `CC(=O)c1ccc(N2CCC(CC(=O)Nc3nc4cc(C)cc(C)c4o3)CC2)cc1`, the figures for the 50% inhibitory concentration (IC50) in data set [1] and in data set [2] were 46.5 nM and 1.42 nM, respectively. Moreover, in data set [3], the remaining at 0.5 h was determined as 22%.

Turning to `CC(=O)c1ccc(N2CCC(CC(=O)Nc3nc4ccccc4o3)CC2)cc1`, the half-inhibitory concentration (IC50) in data set [1] worked out at 19.4 nM; in data set [2], 22 nM. Further, the remaining at 0.5 h in data set [3] amounted to 62%.

In the case of `Cc1ccc2oc(NC(=O)CC3CCN(C(=O)OC(C)(C)C)CC3)nc2c1`, the results for the IC50 in data set [1] and in data set [2] were 11.4 nM and 0.486 nM, respectively. Also, the remaining at 0.5 h in data set [3] amounted to 6%.

Take `CC(=O)c1ccc(N2CCC(CC(=O)Nc3nc4cc(C)ccc4o3)CC2)cc1`: the IC50 in data set [1] is 3.61 nM; in data set [2] it was 5.76 nM. Moreover, in data set [3], the remaining at 0.5 h turned out to be 53%.

Turning to `CC(C)(C)OC(=O)N1CCC(CC(=O)Nc2nc3cc(Cl)ccc3o2)CC1`, the figures for the half-maximal inhibitory concentration (IC50) in data set [1] and in data set [2] were 6.92 nM and 1.54 nM, respectively. In addition, the remaining at 0.5 h in data set [3] was 43%.

Take `Cc1cccc2oc(NC(=O)CC3CCN(C(=O)OC(C)(C)C)CC3)nc12`: the IC50 in data set [1] was determined as 272 nM.
